The target in series [1] is T1, ABCG2 (Homo sapiens, UniProt Q9UNQ0).
T1 sequence (Q9UNQ0 whole entry): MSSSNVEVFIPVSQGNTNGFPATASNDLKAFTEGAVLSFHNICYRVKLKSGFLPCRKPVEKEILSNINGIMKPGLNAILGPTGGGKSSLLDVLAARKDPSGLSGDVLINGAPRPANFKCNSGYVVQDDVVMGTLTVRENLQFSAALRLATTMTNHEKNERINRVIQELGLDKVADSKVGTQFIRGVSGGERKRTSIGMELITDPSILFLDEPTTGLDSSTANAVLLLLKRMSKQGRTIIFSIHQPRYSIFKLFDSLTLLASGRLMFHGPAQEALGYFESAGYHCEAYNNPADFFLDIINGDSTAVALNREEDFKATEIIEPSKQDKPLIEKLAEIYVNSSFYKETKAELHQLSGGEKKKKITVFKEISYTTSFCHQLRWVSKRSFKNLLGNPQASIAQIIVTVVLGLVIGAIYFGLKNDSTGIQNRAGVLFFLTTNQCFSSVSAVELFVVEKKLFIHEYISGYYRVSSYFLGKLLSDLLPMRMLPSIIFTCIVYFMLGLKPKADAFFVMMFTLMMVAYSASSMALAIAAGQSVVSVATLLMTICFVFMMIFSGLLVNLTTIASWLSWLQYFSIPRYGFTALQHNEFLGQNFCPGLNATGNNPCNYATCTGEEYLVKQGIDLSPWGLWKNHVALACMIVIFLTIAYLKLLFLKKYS
Nature of the series: Inhibition of human ABCG2 in human R5 cells assessed as inhibition of mitoxantrone efflux at 10 uM measured by flow cytometric analysis relative to control. The format is cell-based. The settings on record: probe mitoxantrone. A digest of the protocol: (§1)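 HEK293 cells transfected with full-length ABCG2 (R-5) or empty pcDNA vector, grown in MEM with 10% FBS and 2 mg/ml G418. Cells incubated in IMDM with 5% FBS, 5 μM mitoxantrone (final) ± compound, 37°C for 45 min. Washed in cold IMDM, resuspended in cold PBS with 1% BSA, read by flow cytometry.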
Background: Flow cytometry measures light scatter and fluorescence of single cells or particles in a stream.

Series [2] concerns the target T2, Broad substrate specificity ATP-binding cassette transporter ABCG2 (Homo sapiens, UniProt Q9UNQ0).
T2 sequence (Q9UNQ0 whole entry): T1 sequence (Q9UNQ0 whole entry)
In words: Activation of human ABCG2-mediated ATPase activity preincubated for 2 mins followed by ATP addition and measured after 20 mins by colorimetric assay. A digest of the protocol: (§2)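 Total membrane vesicles from High-Five insect cells expressing human ABCG2 (hypotonic lysis, differential centrifugation), 10 μg protein/tube, in MES-Tris pH 6.8 buffer with KCl, MgCl2, NaN3, EGTA, ouabain, DTT. Compound in DMSO added ± sodium orthovanadate (0.3 mM), DMSO control. Preincubated 2 min at 37°C, then 5 mM ATP, 20 min. SDS stop, Pi measured colorimetrically. Three independent experiments in duplicate, mean ± SE.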

The target in series [3] is T1, ABCG2. Nature of the series: Activation of human ABCG2-mediated ATPase activity preincubated for 2 mins followed by ATP addition at 5 uM and measured after 20 mins by colorimetric assay relative to control. The settings on record: read-out: Activity. A digest of the protocol: as §2
The target in series [4] is T1, ABCG2. Nature of the series: Activation of human ABCG2-mediated ATPase activity preincubated for 2 mins followed by ATP addition at 0.5 uM and measured after 20 mins by colorimetric assay relative to control. The following applies: read-out: Activity. A digest of the protocol: as §2
Series [5] deals with T2, Broad substrate specificity ATP-binding cassette transporter ABCG2. Nature of the series: Inhibition of human ABCG2-mediated ATPase activity preincubated for 2 mins followed by ATP addition and measured after 20 mins by colorimetric assay. A digest of the protocol:
as §2

For series [6], the target named is T1, ABCG2. Nature of the series: Inhibition of human ABCG2-mediated ATPase activity preincubated for 2 mins followed by ATP addition at 2.5 uM and measured after 20 mins by colorimetric assay relative to control. Summed up:
as §2

Series [7] deals with T1, ABCG2. Nature of the series: Inhibition of human ABCG2-mediated ATPase activity preincubated for 2 mins followed by ATP addition at 10 uM and measured after 20 mins by colorimetric assay relative to control. Summed up:
as §2

In series [8] the target is T3, Adenosine receptor A3 (Homo sapiens, UniProt P0DMS8).
T3 sequence (P0DMS8 whole entry): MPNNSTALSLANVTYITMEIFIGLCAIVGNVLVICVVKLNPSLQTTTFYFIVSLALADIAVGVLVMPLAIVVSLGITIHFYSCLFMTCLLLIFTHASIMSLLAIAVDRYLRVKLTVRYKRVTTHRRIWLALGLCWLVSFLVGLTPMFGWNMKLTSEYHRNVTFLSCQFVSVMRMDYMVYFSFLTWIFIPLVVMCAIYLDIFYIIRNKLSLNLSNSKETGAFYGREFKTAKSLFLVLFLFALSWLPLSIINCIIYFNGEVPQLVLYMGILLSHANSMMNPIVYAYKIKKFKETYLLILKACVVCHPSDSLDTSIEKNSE
Nature of the series: Binding affinity towards human adenosine A3 receptor.

Series [9] deals with T2, Broad substrate specificity ATP-binding cassette transporter ABCG2. Nature of the series: Inhibition of human ABCG2 in human R5 cells assessed as inhibition of mitoxantrone efflux measured by flow cytometric analysis. In kind it is cell-based. A digest of the protocol:
as §1

For series [10], the target named is T1, ABCG2. In words: Activation of human ABCG2-mediated ATPase activity preincubated for 2 mins followed by ATP addition at 100 nM and measured after 20 mins by colorimetric assay relative to control. The following applies: read-out: Activity. Summed up: as §2
Series [11] deals with T1, ABCG2. Nature of the series: Effect on human ABCG2 transporter preincubated for 2 mins followed by ATP addition assessed as basal ATPase activity at 10 uM and measured after 20 mins by colorimetric assay relative to control. The following applies: read-out: Activity. A digest of the protocol: as §2
Series [12] concerns the target T1, ABCG2. Nature of the series: Effect on human ABCG2 transporter preincubated for 2 mins followed by ATP addition assessed as basal ATPase activity at 2.5 uM and measured after 20 mins by colorimetric assay relative to control. The following applies: read-out: Activity. A digest of the protocol: as §2
Series [13] has as its target T4, Adenosine receptor A3 (Mus musculus, UniProt Q61618).
T4 sequence (Q61618 whole entry): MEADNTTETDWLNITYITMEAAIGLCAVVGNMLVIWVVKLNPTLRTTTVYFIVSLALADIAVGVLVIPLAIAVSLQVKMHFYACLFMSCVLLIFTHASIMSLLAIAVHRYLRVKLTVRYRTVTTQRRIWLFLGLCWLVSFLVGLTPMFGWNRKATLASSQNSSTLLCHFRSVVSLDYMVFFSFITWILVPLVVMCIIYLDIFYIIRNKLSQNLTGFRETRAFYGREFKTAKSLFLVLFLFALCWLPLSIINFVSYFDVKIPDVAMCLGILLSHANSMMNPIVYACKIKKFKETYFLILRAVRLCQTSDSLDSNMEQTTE
Nature of the series: Binding affinity towards mouse adenosine A3 receptor.

Bounds are passed on as bounds.

The inhibition is the change of the read-out against control, counted positive when it falls. As usually defined, the EC50 is the midpoint of the concentration-response curve. A low value points to higher potency in that assay. In the case of `CNC(=O)C12CC1[C@@H](n1cnc3c(NCc4cccc(Cl)c4)nc(C#Cc4ccc(F)c(F)c4)nc31)[C@H](O)[C@@H]2O` (single isomer, unassigned), the inhibition at 10 µM on ABCG2 [1] was determined as 99.2%. Further, the EC50 in series [2] stood at 80 nM. The activity at 20 min, 5 µM at ABCG2 [3] was 56.8%. Also, the activity at 20 min, 0.5 µM on ABCG2 [4] stood at 74.4%.
For orientation: IC50 means the concentration at which inhibition is half-maximal. On to `CNC(=O)C12CC1[C@@H](n1cnc3c(NCc4cccc(-n5cc(-c6ccc(F)c(F)c6)nn5)c4)nc(C#Cc4cc(F)c(F)c(F)c4)nc31)[C@H](O)[C@@H]2O` (single isomer, unassigned), for which the inhibition at 10 µM at ABCG2 [1] worked out at 105%. Moreover, the half-maximal inhibitory concentration (IC50) in series [5] came to 4010 nM. Also, the inhibition at 20 min, 2.5 µM on ABCG2 [6] was 38.9%. In addition, the inhibition at 20 min, 10 µM on ABCG2 [7] was determined as 48.9%.
As for `CNC(=O)C12CC1[C@@H](n1cnc3c(NCc4cccc(-n5cc(-c6ccc(F)c(F)c6)nn5)c4)nc(C#Cc4ccc(F)c(F)c4)nc31)[C@H](O)[C@@H]2O` (single isomer, unassigned), the inhibition at 10 µM on ABCG2 [1] stood at 92.5%. Besides, the IC50 in [5] stood at 2570 nM. Moreover, at ABCG2 [6], the inhibition at 20 min, 2.5 µM was 43.5%.
By Ki is commonly meant the dissociation constant of the complex between target and ligand, obtained from inhibition or displacement. Higher therefore signals weaker binding. On to `COc1cc(CCNC2=NC(C#Cc3ccc(Cl)s3)=NC3=NC=NC32)ccc1O` (centres undefined), for which, on ABCG2 [1], the inhibition at 10 µM came to 110%. The compound further gave an EC50 in series [2] of 13.2 nM. At Adenosine receptor A3 [8], this compound came in with an inhibition constant (Ki) of 6820 nM. Moreover, in series [9], the IC50 turned out to be 4980 nM. Besides, the activity at 20 min, 0.1 µM on ABCG2 [10] came out at 111%.
`CNC(=O)C12CC1[C@@H](n1cnc3c(NCc4cccc(-n5cc(-c6ccc(F)c(F)c6)nn5)c4)nc(C#Cc4ccc(F)cc4)nc31)[C@H](O)[C@@H]2O` (single isomer, unassigned): the inhibition at 10 µM on ABCG2 [1] amounted to 102%. The same compound had a half-inhibitory concentration (IC50) in series [5] of 2590 nM. Further, the inhibition at 20 min, 2.5 µM at ABCG2 [6] amounted to 54.4%. Besides, the inhibition at 20 min, 10 µM at ABCG2 [7] stood at 74.7%.
For the compound `CCOC(=O)C12CC1[C@@H](n1ccc3c(NCCCc4ccc(OC)c(O)c4)nc(C#Cc4ccc(Cl)s4)nc31)[C@H](O)[C@@H]2O` (single isomer, unassigned), the inhibition at 10 µM at ABCG2 [1] is 109%. Moreover, a half-maximal response in series [2] (EC50) required 24.3 nM. In addition, the inhibitory constant (Ki) at Adenosine receptor A3 [8] was at least 99 nM. Further, in [9], the half-maximal inhibitory concentration (IC50) is 600 nM. Further, the activity at 20 min, 0.1 µM at ABCG2 [10] was determined as 74.2%.
Regarding `OCC12CC1[C@@H](n1cnc3c(NCc4cccc(-n5cc(-c6ccc(F)c(F)c6)nn5)c4)nc(C#Cc4ccc(F)c(F)c4)nc31)[C@H](O)[C@@H]2O` (single isomer, unassigned), the activity at 20 min, 10 µM on ABCG2 [11] was at most 30%. In addition, at ABCG2 [12], the activity at 20 min, 2.5 µM is at most 30%.
Consider `OCC12CC1[C@@H](n1cnc3c(NCc4cccc(-n5cc(-c6ccc(F)c(F)c6)nn5)c4)nc(C#Cc4ccc(F)cc4)nc31)[C@H](O)[C@@H]2O` (single isomer, unassigned), for which the activity at 20 min, 10 µM at ABCG2 [11] was at most 30%. Further, the activity at 20 min, 2.5 µM at ABCG2 [12] is at most 30%.
Take `CCOC(=O)C12CC1[C@@H](n1ccc3c(NCCc4ccccc4)nc(C#Cc4ccccc4)nc31)[C@H](O)[C@@H]2O` (single isomer, unassigned): the inhibition at 10 µM at ABCG2 [1] worked out at 92.6%. Further, the Ki on Adenosine receptor A3 [13] is above 10000 nM. Further, in [2], the concentration for a half-maximal effect (EC50) is 13.2 nM. Besides, the 50% inhibitory concentration (IC50) in series [9] was 440 nM. Further, the activity at 20 min, 0.1 µM on ABCG2 [10] was determined as 77.3%.

These data come from ChEMBL document CHEMBL5154735, “Interaction of A3 adenosine receptor ligands with the human multidrug transporter ABCG2” (Eur J Med Chem, 2022).
